Screening results: PubChem BioAssay, several laboratories
This is a sample that favours compounds with a hit; in the whole collection about 2.4% have one here.
RanGTP-Imp inh – inhibitors of RanGTP-importin-beta interaction, primary screen, biochemical, FRET, CFP-Ran, YFP-importin-beta, homogeneous | Ran GTPase (GTP-bound) - importin-beta complex | cell-free CFP-Ran/YFP-importin-beta FRET ratio | inhibition, % (concentration not given with the values) | hit rate 1.1% among 300,000 | AID 2216, 2009;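 active means more than half of the replicate wells show a fall in the fluorescence ratio signal beyond about 16%, limit read from the data, passing the limit was not always enough; inconclusive means exactly half of the replicate wells pass the set limit; inactive means fewer than half of replicates pass the limit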;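 further: 0% = DMSO wells and 100% = Ran loaded with GDP instead of GTP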
MEX-5 binding – MEX-5 zinc finger RNA-binding disruptors – biochemical, C. elegans, fluorescence polarization, MLPCN library, primary screen; Zinc finger protein mex-5 (Caenorhabditis elegans), Q9XUB2; MEX-5/FITC-TCR2 RNA binding; stronger effect = lower value; activity score (negative = inhibition of binding), % at 10 µM; hit rate 0.38% among 300,000;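 active means inhibition past about -25% in most replicates, and total fluorescence under double the plate's negative control median, limit read from the data; inconclusive means replicates evenly split on the limit, or fluorescence at least double controls; inactive means too little inhibition in most replicates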;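 further: 0% = DMSO and -100% = 5 µM competing unlabeled TCR2 RNA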
Runt-SMMHC FRET – inhibitors of RUNX1 Runt–CBFb-SMMHC binding, primary screen, biochemical, FRET, Cerulean-Runt, Venus-CBFb-SMMHC, uHTS. Runt-related transcription factor 1 (Homo sapiens) + Core-binding factor subunit beta …. hit rate 0.74% among 220,000. AID 1434, 2008. Cerulean-Runt/Venus-CBFb-SMMHC FRET ratio 530/480, 1 h. inhibition, % at 20 µM;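 active means mean inhibition across duplicate retests at 20 µM reaching about 50%, limit read from the data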;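 further: 0% = DMSO wells and 100% = wells with excess untagged CBFb-SMMHC; inhibitors lower the FRET ratio by blocking Runt binding to CBFb-SMMHC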
Target sequence (Q01196 whole entry, looked up): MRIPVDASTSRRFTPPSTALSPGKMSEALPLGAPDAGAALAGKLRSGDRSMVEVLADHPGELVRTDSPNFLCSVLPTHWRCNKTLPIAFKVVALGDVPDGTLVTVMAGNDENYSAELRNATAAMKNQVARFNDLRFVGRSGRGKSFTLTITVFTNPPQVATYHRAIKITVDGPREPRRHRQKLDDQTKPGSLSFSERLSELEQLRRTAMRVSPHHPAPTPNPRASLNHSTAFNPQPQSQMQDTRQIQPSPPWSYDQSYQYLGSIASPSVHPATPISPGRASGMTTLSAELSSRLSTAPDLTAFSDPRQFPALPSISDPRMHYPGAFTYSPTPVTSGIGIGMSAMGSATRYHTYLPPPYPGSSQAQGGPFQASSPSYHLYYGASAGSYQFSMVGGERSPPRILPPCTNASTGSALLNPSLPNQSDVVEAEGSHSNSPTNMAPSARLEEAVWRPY
Target sequence (Q13951 whole entry, looked up): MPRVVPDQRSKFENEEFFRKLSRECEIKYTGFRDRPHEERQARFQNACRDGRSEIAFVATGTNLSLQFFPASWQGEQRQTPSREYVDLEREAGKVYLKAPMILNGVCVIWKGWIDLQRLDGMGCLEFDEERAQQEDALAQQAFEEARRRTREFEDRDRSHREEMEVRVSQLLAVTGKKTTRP
EBV gp42 block – Epstein-Barr virus gp42 inhibitors, primary screen, biochemical, uHTS, fluorescence polarization | Glycoprotein 42 (Epstein-Barr virus (strain AG876)), Q1HVG2 | AID 1085, 2008 | Fluorescence polarization binding assay, mP read-out | hit rate 0.42% among 220,000 | inhibition, % (tested at 21.74 µM); in the data active means inhibition above about 50%
Runt-CBFb FRET – inhibitors of RUNX1 Runt–CBFb binding, primary screen, biochemical, FRET, Cerulean-Runt, Venus-CBFb, uHTS | Cerulean-Runt/Venus-CBFb FRET ratio 530/480, 1 h | AID 1496, 2009 | hit rate 0.46% among 220,000 | inhibition, % at 20 µM | Runt-related transcription factor 1 (Homo sapiens) + Core-binding factor subunit beta …;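 active means inhibition over about 50% at 20 µM in the single-dose screen, limit read from the data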;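 further: 0% = DMSO wells and 100% = excess unlabeled CBFb competitor control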
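test system = Cerulean-tagged RUNX1 Runt domain (FRET donor) fusion protein | reagent = Venus-CBFb binding partner, 100 nM | incubation = protein complex preformed 1 h, compound exposure 1 h, room temperature, dark | detection = FRET fluorescence | read-out basis = loss of energy transfer signal | controls = 5 µM unlabeled CBFb as full-inhibition high control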
LANA-H2B inh – blockers of LANA interaction with H2A/H2B – biochemical, FP readout, HTS, primary screen; inhibition, % (no concentration beside the values); hit rate 0.6% among 320,000; cell-free LANA-H2A/H2B peptide, fluorescence polarization; in the data active means inhibition mostly above about 10%, no sharp cut-off; inactive means mostly below about 6.7%
Numbers without * were called inactive; ? = inconclusive; / = not tested or not shown.

SMILES | RanGTP-Imp inh | MEX-5 binding | Runt-SMMHC FRET | EBV gp42 block | Runt-CBFb FRET | LANA-H2B inh
CC(C)Cn1c(N)c(C(=O)COC(=O)COc2cccc(C(F)(F)F)c2)c(=O)n(C)c1=O | 3 | 3 | / | / | / | 1
c1ccc(C2COC(c3cccs3)=N2)cc1 (configuration not stated) | 4 | -2 | 1 | -16 | 0 | 1
CCCc1cc(=O)n2[nH]c(C)nc2n1 | 23* | -4 | -4 | -1 | 1 | 0
CCCc1cc(=O)oc2c(CN3CCN(C)CC3)c(O)ccc12 | 7 | -3 | / | / | / | -1
CN(Cc1c(C(=O)N2CCCCCCC2)nc2ccc(Cl)cn12)C1CCOC1 (configuration not stated) | 0 | 2 | / | / | / | 19*
O=C(CCNC(=O)c1ccco1)Nc1ccc(OC(F)(F)F)cc1 | 2 | 1 | / | / | / | 10
O=C(Nc1ccnn1C1CCN(C(=O)c2ccc(C(F)(F)F)cc2)CC1)C1CC1 | 0 | 1 | / | / | / | 2
CC(NCC(O)COC1CCC(C(C)(C)C)CC1)c1ccccc1 (configuration not stated) | / | 0 | 2 | -2 | -2 | 9
COc1ccc(C(=O)c2sc3nc(C)cc(-c4cccs4)c3c2N)cc1OC | -102 | -53* | -150 | 61* | -66 | -1
CCOC(=O)Nc1c2ccccc2nc2ccccc12 | 131* | 2 | 82* | -4 | 65* | -7
N=C1/C(=C\c2ccc(SCc3ccccc3)o2)C(=O)N=C2SC(CC(=O)N3CCOCC3)=NN12 | 8 | -30* | -21 | -30 | 6 | 1
CCOC(=O)c1sc(Nc2nc3cc4c(cc3s2)OCO4)cc1C | 13 | -1 | -9 | 3 | -6 | 2
CCN(CC)CCCNC(=O)c1cc(-c2ccc(Cl)c(Cl)c2)on1 | -1 | 0 | 5 | -13 | 1 | 19*
CCOCCCn1c(=NC(C)=O)c(C#N)cc2c(=O)n3ccccc3nc21 | 123* | ? | 88* | -9 | 28 | 0
CCCCOC(=O)Cn1c2ccc(OC)cc2c2nc3ccccc3nc21 | -27 | -28* | -60 | 79* | -25 | 9
C=CCN1c2ccccc2C(=O)CS1(=O)=O | / | / | / | / | / | 3
COc1ccc(/C=C/c2nc(-c3ccccc3O)n[nH]2)cc1OC | 2 | / | 0 | 20 | 7 | 1
Nc1cc(-c2ccccc2)nn1Cc1ccccc1 | 32* | 0 | -2 | 15 | -1 | -2
CCOC(=O)c1c(C)nn(Cc2cccc(Cl)c2)c1N | 2 | -3 | -1 | 8 | 70* | -3
CCCCOC(=O)Nc1cc(Cl)ccc1C | -2 | -1 | -9 | -17 | 0 | -9
Cc1ccc(CNc2nc(N)c([N+](=O)[O-])c(Nc3ccc(F)cc3)n2)cc1 | 19* | 0 | 4 | -6 | 0 | 2
Cc1ccc2ccc(C3C(=O)c4ccccc4C3=O)nc2c1 | ? | -41* | / | / | / | -4
COc1cccc(-c2nnn(CC(=O)N3CCCCC3)n2)c1 | -9 | 0 | / | / | / | 16
CCOC(=O)CCc1c(C)c(C#N)c2nc3ccccc3n2c1-n1ccnc1 | ? | -1 | 60 | -9 | -10 | -1
Nc1cccc2c1C(=O)N(C(=O)c1ccc(Cl)c(S(=O)(=O)N3CCCCCC3)c1)C2=O | 20* | 0 | 62* | -3 | -12 | 2
SMILES | RanGTP-Imp inh | MEX-5 binding | Runt-SMMHC FRET | EBV gp42 block | Runt-CBFb FRET | LANA-H2B inh
COc1cc(/C=C(/C#N)c2nc(-c3cc4ccccc4oc3=O)cs2)cc([N+](=O)[O-])c1O | / | / | -29 | 64* | -14 | /
Cc1ccc(N2C(=O)C3C(C2=O)C(C(=O)c2ccc(Cl)cc2)N2CCCC32)cc1 (configuration not stated) | -30 | -2 | -26 | 52* | -2 | -4
CNS(=O)(=O)c1cccc(C(=O)NCC(c2cccs2)N2CCOCC2)c1 (configuration not stated) | -4 | 0 | / | / | / | 1
O=C(COc1ccccc1[N+](=O)[O-])N1CCN(c2ccccn2)CC1 | -2 | -1 | / | / | / | 3
CC1Cc2cc(/C(O)=C3/C(=O)C(=O)N(CCN4CCOCC4)C3c3ccc(N(C)C)cc3)ccc2O1 (configuration not stated) | 30* | 1 | / | / | / | -3
Cc1c(NC(=O)CN2C(=O)C3C4C=CC(C4)C3C2=O)c(=O)n(-c2ccccc2)n1C (configuration not stated) | 9 | -1 | 34 | -14 | 12 | 0
C/C(=N\NC(=O)c1nnn(-c2nonc2N)c1-c1cccs1)c1cccc(O)c1 | 3 | -63* | / | / | / | -1
O=C(CCc1nc2ccccc2s1)OCc1ccccc1 | -2 | 0 | 0 | -11 | -1 | 1
COc1nc(NCCC2=CCCCC2)nc(OC)n1 | -3 | 0 | 1 | 138* | 0 | -2
CCOC(=O)c1cc2c(=O)n3ccccc3nc2n(CCCOC)c1=NC(=O)c1cccnc1 | 46* | 1 | 88* | -13 | 133* | -3
CCOC(=O)C1CCCN(CCC(=O)Nc2ccc(Br)cc2)C1 (configuration not stated) | 1 | -1 | / | / | / | 0
Cc1n[nH]c(=O)nc1N/N=C/c1ccc(O)c([N+](=O)[O-])c1 | -1 | -28* | -1 | -16 | 2 | 1
CCCC1C2CN(C(C)C)CC=C2C(C#N)=C(N)C1(C#N)C#N (configuration not stated) | 89* | -75* | 40 | 69* | 12 | 30*
Cc1ccc(C)c(S(=O)(=O)/N=C2\C=C(NS(=O)(=O)c3ccccc3)C(=O)c3ccccc32)c1 | 4 | 0 | / | / | / | 31*
CC(OC(=O)Cn1[nH]c(=O)c2ccccc2c1=O)C(=O)c1ccccc1 (configuration not stated) | -2 | 1 | / | / | / | 3
Fc1ccc(N2N=C(c3cccs3)CC2c2ccccc2)cc1 (configuration not stated) | 2 | 1 | 91* | -10 | 59* | 3
CC(C)N1CCc2c(sc(NC(=O)c3cc4cc([N+](=O)[O-])ccc4s3)c2C(N)=O)C1 | 33* | 0 | 0 | -17 | -2 | /
CCOCCCNC(=S)N1CCCN(c2nc3cc(C)c(C)cc3cc2C#N)CC1 | 58* | -6 | 52* | -2 | 20 | 5
O=C(O)CCNc1nc(-c2ccccc2)c2cc(Br)ccc2n1 | 20* | 3 | / | / | / | 0
